Source: ChEMBL document CHEMBL1145384, “Novel C-6 fluorinated acyclic side chain pyrimidine derivatives: synthesis, (1)H and (13)C NMR conformational studies, and antiviral and cytostatic evaluations” (J Med Chem, 2007)

Experiments:
SW-620 = assay: Growth inhibition of SW620 cells after 72 hrs by MTT assay; format: functional, cell-based; conditions: Homo sapiens, SW-620, 72 h
In short: (§1)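 Tumor lines grown as monolayers in DMEM with 10% FBS, 2 mM L-glutamine and penicillin. Freshly diluted compounds added, solvent tested at matching concentrations; after 72 h growth measured by MTT. IC50 obtained by linear regression of concentrations bracketing 50% growth; mean of three separate experiments.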

[1] = Growth inhibition of human Molt4/C8 cells after 72 hrs by MTT assay; format: functional, cell-based; conditions: MOLT-4, 72 h
MCF7 = assay: Growth inhibition of MCF7 cells after 72 hrs by MTT assay; format: functional, cell-based; conditions: Homo sapiens, MCF7, 72 h; in short: as §1
Human betaherpesvirus 5 [2] = assay: Antiviral activity against human cytomegalovirus Davis in HEL cells assessed as reduction of plaque formation after 7days; format: functional, organism-based; conditions: Human betaherpesvirus 5, Davis, 168 h
In short: (§2)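 Confluent HEL fibroblasts infected with HCMV (Davis or AD-169) at 100 PFU per well; after 2 h adsorption, residual virus removed and medium with serial compound concentrations added (duplicate wells). Incubated 7 days; EC50 taken as concentration reducing plaque formation by 50%.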

MIA PaCa-2 = assay: Growth inhibition of MiaPaCa2 cells after 72 hrs by MTT assay; format: functional, cell-based; conditions: Homo sapiens, MIA PaCa-2, 72 h; in short: as §1
[3] = Cytotoxicity against HEL cells assessed as cell growth after 7 days; format: cell-based; conditions: human
HeLa = assay: Growth inhibition of HeLa cells after 72 hrs by MTT assay; format: functional, cell-based; conditions: Homo sapiens; in short: as §1
Punta Toro virus = assay: Antiviral activity against Punta Toro virus in Vero cells assessed as reduction of virus plaque formation after 7 days; format: functional, organism-based; conditions: 168 h
Human alphaherpesvirus 3 [4] = assay: Antiviral activity against thymidine kinase deficient Varicella-Zoster virus 07/1 assessed as reduction of plaque formation; format: functional, organism-based; conditions: Human alphaherpesvirus 3, 07/1
In short: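 Plaque reduction assay in HEL cells against TK+ (OKA) and TK- (07/1) VZV strains; virus input 100 PFU; EC50 as concentration giving 50% plaque reduction.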

Human alphaherpesvirus 3 [5] = assay: Antiviral activity against thymidine kinase expressing Varicella-Zoster virus OKA assessed as reduction of plaque formation; format: functional, organism-based; conditions: Human alphaherpesvirus 3, OKA
Human respirovirus 3 = assay: Antiviral activity against parainfluenza 3 virus in Vero cells assessed as reduction of virus plaque formation after 7 days; format: functional, organism-based; conditions: Human respirovirus 3, Vero, 168 h
HEp-2 = assay: Growth inhibition of Hep2 cells after 72 hrs by MTT assay; format: functional, cell-based; conditions: Homo sapiens, HEp-2, 72 h; in short: as §1
Human betaherpesvirus 5 [6] = assay: Antiviral activity against human cytomegalovirus AD169 in HEL cells assessed as reduction of plaque formation after 7 days; format: functional, organism-based; conditions: Human betaherpesvirus 5, AD169, HEL, 168 h; in short: as §2
CCRF-CEM = assay: Growth inhibition of human CEM cells after 72 hrs by MTT assay; format: functional, cell-based
[7] = Cytotoxicity against HEL cells assessed as cell morphology after 7 days; format: cell-based; conditions: human
In short: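 Uninfected confluent HEL cultures exposed to compounds; MCC recorded as lowest concentration producing a microscopically detectable alteration of normal cell morphology at day 7.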

[8] = test system: Mammalian orthoreovirus 1; assay: Antiviral activity against reovirus1 virus in Vero cells assessed as reduction of virus plaque formation after 7 days; format: functional, organism-based; conditions: Mammalian orthoreovirus 1, Vero, 168 h
L1210 = assay: Growth inhibition of mouse L1210 cells after 72 hrs by MTT assay; format: functional, cell-based; conditions: L1210, 72 h
Sindbis virus = assay: Antiviral activity against sindbis virus in Vero cells assessed as reduction of virus plaque formation after 7 days; format: functional, organism-based; conditions: 168 h
Coxsackievirus B4 = assay: Antiviral activity against coxsackie B4 virus in HeLa cells assessed as reduction of virus plaque formation after 7 days; format: functional, organism-based; conditions: Enterovirus B, 168 h

Structure (SMILES)	IC50 (SW-620) [µM]	IC50 [1] [µM]	IC50 (MCF7) [µM]	EC50 (Human betaherpesvirus 5 [2]) [µM]	IC50 (MIA PaCa-2) [µM]	CC50 at 168 h [3] [µM]	IC50 (HeLa) [µM]	EC50 (Punta Toro virus) [µM]	EC50 (Human alphaherpesvirus 3 [4]) [µM]	EC50 (Human alphaherpesvirus 3 [5]) [µM]	EC50 (Human respirovirus 3) [µM]	IC50 (HEp-2) [µM]	EC50 (Human betaherpesvirus 5 [6]) [µM]	IC50 (CCRF-CEM) [µM]	MCC at 168 h [7] [µM]	EC50 [8] [µM]	IC50 (L1210) [µM]	EC50 (Sindbis virus) [µM]	EC50 (Coxsackievirus B4) [µM]
CC(O)(CF)Cc1cc(O)nc(O)n1 (stereo not drawn)	> 200	> 200	> 200	> 100	> 200	> 100	> 200	> 196	> 100	> 100	> 196	> 200	> 100	> 200	> 100	> 196	> 200	> 196	> 200
Nc1nc2c(ncn2COCCO)c(=O)[nH]1 [ACYCLOVIR]						649									> 1780				
O=c1[nH]c(=O)n([C@H]2C[C@H](O)[C@@H](CO)O2)cc1/C=C/Br [BRIVUDINE]						408		> 250	168	0.014	> 250				≥ 1200	> 250		> 250	> 250
COc1cc(CC(C)(O)C(F)(F)F)nc(OC)n1 (stereo not drawn)	> 200	> 200	> 200	> 100	> 200	> 100	> 200	> 200	> 100	> 100	> 200	> 200	> 100	> 200	> 100	> 200	> 200	> 200	> 200
CC(=O)OC(C)(CF)Cc1cc(O)nc(O)n1 (stereo not drawn)	> 200	> 200	> 200	> 100	> 200	> 100	> 200	> 200	> 100	> 100	> 200	> 200	> 100	> 200	> 100	> 200	> 200	> 200	> 200
COc1cc(CC(C)(CF)OC(C)=O)nc(OC)n1 (stereo not drawn)	30	47.8	18	> 14.7	39	50	11.7	> 29	7.4	8.1	> 29	17.7	> 14.7	20.6	73.5	> 29	21.7	> 29	> 147
COc1cc(CC(O)(c2ccc(F)cc2)c2ccc(F)cc2)nc(OC)n1	> 100	> 500	> 100	> 100	> 100	> 100	> 100	> 40	> 100	> 100	> 40	> 100	> 100	> 500	> 100	> 40	≥ 500	> 40	> 40
COc1nc(CC(C)(O)C(F)(F)F)c(-c2ccccc2)c(OC)n1 (stereo not drawn)	20	118	> 17	> 0.8	20	35	17	> 40	> 20	> 20	> 40	19	> 0.8	70	4	> 40	82	> 40	> 40
Nc1nc2c(ncn2COC(CO)CO)c(=O)[nH]1 [GANCICLOVIR]				1.3		172							4.8		> 1580				
Nc1ccn(C[C@@H](CO)OCP(=O)(O)O)c(=O)n1 [CIDOFOVIR]				0.41		51							0.41		≥ 1270				
